Test results taken from ChEMBL document CHEMBL4382295, “Enhanced Tumor Selectivity of 5-Fluorouracil Using a Reactive Oxygen Species-Activated Prodrug Approach” (ACS Med Chem Lett, 2019).
The source made the active and inactive calls. No cut-off for these calls is given here.

How the values were obtained:
MCF7 [1] = assay: Induction of apoptosis in human MCF7 cells assessed as increase in cleaved PARP1 level up to 100 uM after 48 hrs by Western blot analysis; type: functional, cell-based
How it was run: (§1)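 MCF7 cells treated 48 h at the indicated concentrations, with vehicle-treated cells as control. Lysates immunoblotted for PARP1 and caspase 3 and their cleaved forms (CL-PARP1, CL-caspase 3).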

MCF7 [2] = assay: Induction of apoptosis in human MCF7 cells assessed as increase in cleaved caspase-3 level up to 100 uM after 48 hrs by Western blot analysis; type: functional, cell-based; how it was run: as §1
MCF7 [3] = assay: Antiproliferative activity against human MCF7 cells assessed as reduction in cell viability at 1 to 100 uM after 48 to 72 hrs by CCK8 assay; type: functional, cell-based
How it was run: (§2)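 Breast cancer MCF7 cells and normal MEC1 cells treated at a range of concentrations, concentrations up to 100 μM. Cell viability then measured. Mean ± SD, n = 4.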

MCF7 [4] = assay: Induction of DNA damage in human MCF7 cells assessed as increase in gammaH2AX level after 48 hrs by DAPI staining based immunofluorescence assay; type: functional, cell-based
How it was run: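 MCF7 cells treated 48 h at the indicated concentrations. γH2AX formation, a marker of DNA double-strand breaks, visualized by immunofluorescence.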

[5] = Acute toxicity in C57BL/6J mouse assessed as death at 100 mg/kg, ip administered every other day for 12 days; type: organism-based; details: in vivo, 288 h
[6] = Acute toxicity in C57BL/6J mouse assessed as decrease in body weight at 100 mg/kg, ip administered every other day for 12 days; type: organism-based; details: in vivo, 288 h
MDA-MB-435 = assay: Antiproliferative activity against human MDA-MB-435 cells assessed as growth inhibition at 50 uM after 48 hrs by sulforhodamine B assay relative to control; type: functional; details: MDA-MB-435, 48 h, read-out: GI
How it was run: (§3)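 NCI cell-line screen (protocol per DTP/NCI). Cells exposed to a single concentration of 50 μM for 48 h, then percent growth inhibition determined.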

MCF7 [7] = assay: Antiproliferative activity against human MCF7 cells assessed as reduction in cell viability at 50 to 100 uM after 48 hrs in presence of ROS scavenger NAC by MTT assay
[8] = Cytotoxicity against human MEC1 cells assessed as cell viability at 1 to 100 uM after 48 to 72 hrs by CCK8 assay relative to control; type: cell-based; details: read-out: Activity; how it was run: as §2
MDA-MB-468 = assay: Antiproliferative activity against human MDA-MB-468 cells assessed as growth inhibition at 50 uM after 48 hrs by sulforhodamine B assay relative to control; type: functional; details: MDA-MB-468, 48 h, read-out: GI; how it was run: as §3
MCF7 [9] = assay: Antiproliferative activity against human MCF7 cells assessed as growth inhibition at 50 uM after 48 hrs by sulforhodamine B assay relative to control; type: functional; details: MCF7, 48 h, read-out: GI; how it was run: as §3
NCI-H522 = assay: Antiproliferative activity against human NCI-H522 cells assessed as growth inhibition at 50 uM after 48 hrs by sulforhodamine B assay relative to control; type: functional; details: NCI-H522, 48 h, read-out: GI; how it was run: as §3
OVCAR-3 = assay: Antiproliferative activity against human OVCAR3 cells assessed as growth inhibition at 50 uM after 48 hrs by sulforhodamine B assay relative to control; type: functional; details: OVCAR-3, 48 h, read-out: GI; how it was run: as §3
[10] = Acute toxicity in C57BL/6J mouse assessed as abnormality in drinking at 100 mg/kg, ip administered every other day for 15 days measured during compound dosing; type: organism-based; details: in vivo, 360 h
How it was run: (§4)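 Wild-type male C57BL/6 mice, randomized into three groups of seven (21 total): vehicle (5% DMSO and 15% polyethylene glycol in saline) or 100 mg/kg test article. Dosed ip every other day for 15 days. Survival, body weight, eating, drinking and activity were recorded throughout treatment.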

[11] = Acute toxicity in C57BL/6J mouse assessed as death at 100 mg/kg, ip administered every other day for 15 days measured during compound dosing; type: organism-based; details: in vivo, 360 h; how it was run: as §4
[12] = Acute toxicity in C57BL/6J mouse assessed as decrease in body weight at 100 mg/kg, ip administered every other day for 15 days measured during compound dosing; type: organism-based; details: in vivo, 360 h; how it was run: as §4
[13] = Acute toxicity in C57BL/6J mouse assessed as effect on normal activity at 100 mg/kg, ip administered every other day for 15 days measured during compound dosing; type: organism-based; details: in vivo, 360 h; how it was run: as §4
[14] = Acute toxicity in C57BL/6J mouse assessed as abnormality in eating at 100 mg/kg, ip administered every other day for 15 days measured during compound dosing; type: organism-based; details: in vivo, 360 h; how it was run: as §4

Structure (SMILES)	Activity (MCF7 [1])	Activity (MCF7 [2])	Activity (MCF7 [3])	Activity (MCF7 [4])	Activity [5]	Activity [6]	inhibition of growth at 50 µM (MDA-MB-435) [%]	Activity (MCF7 [7])	viability at up to 100 µM [8] [%]	inhibition of growth at 50 µM (MDA-MB-468) [%]	inhibition of growth at 50 µM (MCF7 [9]) [%]	inhibition of growth at 50 µM (NCI-H522) [%]	inhibition of growth at 50 µM (OVCAR-3) [%]	Activity [10]	Activity [11]	Activity [12]	Activity [13]	Activity [14]
O=c1[nH]cc(F)c(=O)[nH]1 [FLUOROURACIL]	Active	Active	Active	Active	Toxic	Toxic	–	–	–	–	–	–	–	–	–	–	–	–
O=c1[nH]c(=O)n(Cc2ccc(B(O)O)cc2)cc1F	Active	Active	Active	Active	–	–	65	inactive	> 95	22	33	44	30	–	–	–	–	–
CC1(C)OB(c2ccc(Cn3cc(F)c(=O)[nH]c3=O)cc2)OC1(C)C	Active	Active	Active	Active	–	–	96	inactive	> 95	87	81	90	95	Non-Toxic	Non-Toxic	Non-Toxic	Non-Toxic	Non-Toxic
O=c1[nH]c(=O)n(Cc2ccccc2)cc1F	–	–	inactive	–	–	–	–	–	–	–	–	–	–	–	–	–	–	–
